Measured values as given in ChEMBL document CHEMBL3351238, “Part I. Synthesis, biological evaluation and docking studies of new 2-furylbenzimidazoles as antiangiogenic agents” (Eur J Med Chem, 2014).
Values after ≈ are worked out from the molar mass of the structure shown.

Assays:
[1] = system: MCF7; assay: Cytotoxicity against human MCF7 cells after 48 hrs by sulforhodamine B assay; format: functional, cell-based; conditions: MCF7, 48 h
How it was run: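 MCF-7 cells seeded at 10^4 per well and allowed 24 h to attach, then exposed to 0.0, 5.0, 12.5, 25.0 and 50 μg/ml, six wells per dose, for 48 h at 37 °C in 5% CO2. Cells were fixed and stained with sulforhodamine B. Bound dye was recovered in Tris EDTA and read on an ELISA reader. IC50 taken from the survival-fraction versus concentration curve.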

[2] = system: MCF7; assay: Inhibition of VEGF production in human MCF7 cells at cytotoxic IC50 level after 24 hrs by ELISA; format: functional
How it was run: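 MCF-7 from ATCC, grown in DMEM with 10% heat-inactivated FCS, penicillin and streptomycin at 37 °C in 5% CO2, 0.50 × 10^6 cells per 25 cm2 flask. Compound in DMSO (tamoxifen as reference) added for 24 h. Cells homogenized in saline. Human VEGF measured by double-antibody sandwich ELISA (biotin antibody, streptavidin-HRP, A450) against a standard curve, duplicate determinations. Inhibition relative to untreated cells.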

[3] = target: T1, Prostaglandin G/H synthase 1 (Ovis aries, UniProt P05979); assay: Inhibition of ovine COX1 assessed as reduction in PGH2-dervied PGF2alpha production using arachidonic acid substrate by enzyme immunoassay
T1 sequence (P05979 whole entry): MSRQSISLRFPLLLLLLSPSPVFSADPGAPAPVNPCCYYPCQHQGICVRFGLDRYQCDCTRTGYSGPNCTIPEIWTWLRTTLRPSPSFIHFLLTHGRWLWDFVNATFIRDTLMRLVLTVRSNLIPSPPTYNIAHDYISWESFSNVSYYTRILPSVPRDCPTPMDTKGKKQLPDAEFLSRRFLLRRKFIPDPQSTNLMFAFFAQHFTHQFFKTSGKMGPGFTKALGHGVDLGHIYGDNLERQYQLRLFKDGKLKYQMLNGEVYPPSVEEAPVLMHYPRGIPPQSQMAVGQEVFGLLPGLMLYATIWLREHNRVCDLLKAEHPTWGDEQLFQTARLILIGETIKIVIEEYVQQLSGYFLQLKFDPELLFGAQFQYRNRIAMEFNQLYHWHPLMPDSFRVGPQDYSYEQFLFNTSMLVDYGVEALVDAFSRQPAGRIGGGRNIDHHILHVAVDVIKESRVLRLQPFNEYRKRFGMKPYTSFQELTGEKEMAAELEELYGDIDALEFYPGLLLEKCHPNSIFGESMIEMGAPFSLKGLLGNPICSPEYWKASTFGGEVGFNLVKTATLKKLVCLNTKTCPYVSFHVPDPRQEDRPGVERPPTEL
How it was run: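 Arachidonic acid added and reaction stopped with HCl after 2 min. PGH2 reduced with SnCl2 and PGF2α quantified by competitive EIA at 410 nm. IC50 from concentration–inhibition curve, duplicates.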

Structure (SMILES)	IC50 [1] [µg/mL]	inhibition (INH) [2] [%]	IC50 [3] [µM]
Cc1ccc(-c2nc3ccccc3[nH]2)o1	14 (≈ 70.6 µM)	95	–
CCOC(=O)Cn1c(-c2ccco2)nc2ccccc21	15.2 (≈ 56.2 µM)	62	–
CCOC(=O)Cn1c(-c2ccc(C)o2)nc2ccccc21	17.8 (≈ 62.6 µM)	28	–
c1ccc(Cn2c(-c3ccco3)nc3ccccc32)cc1	6.98 (≈ 25.4 µM)	98	–
O=S(=O)(c1ccccc1)n1c(-c2ccco2)nc2ccccc21	21.2 (≈ 65.4 µM)	14	–
Cc1ccc(-c2nc3ccccc3n2S(=O)(=O)c2ccccc2)o1	8.63 (≈ 25.5 µM)	98	–
NNC(=O)Cn1c(-c2ccco2)nc2ccccc21	20.2 (≈ 78.8 µM)	24	–
Cc1ccc(-c2nc3ccccc3n2CC(=O)NN)o1	22.4 (≈ 82.9 µM)	86	> 50
NNC(=O)Cn1c(-c2ccc(CNc3ccncc3)o2)nc2ccccc21	22 (≈ 60.7 µM)	90	> 50
NNC(=O)Cn1c(-c2ccc(CNCc3ccccc3)o2)nc2ccccc21	19.3 (≈ 51.4 µM)	19	–
S=c1[nH]nc(Cn2c(-c3ccco3)nc3ccccc32)o1	16.9 (≈ 56.6 µM)	41	–
Cc1ccc(-c2nc3ccccc3n2Cc2n[nH]c(=S)o2)o1	16.6 (≈ 53.1 µM)	39	–
CCOC(=O)C/C(C)=N/NC(=O)Cn1c(-c2ccco2)nc2ccccc21	17 (≈ 46.1 µM)	38	–
CCOC(=O)C/C(C)=N/NC(=O)Cn1c(-c2ccc(C)o2)nc2ccccc21	19.6 (≈ 51.3 µM)	24	–
Nn1c(Cn2c(-c3ccco3)nc3ccccc32)n[nH]c1=S	20.5 (≈ 65.6 µM)	91	> 50
CSc1nnc(-n2c(-c3ccco3)nc3ccccc32)o1	19.3 (≈ 64.7 µM)	16	–
c1coc(-c2nc3ccccc3[nH]2)c1 [FUBERIDAZOLE]	21.5 (≈ 117 µM)	15	–
CC/C(=C(\c1ccccc1)c1ccc(OCCN(C)C)cc1)c1ccccc1 [TAMOXIFEN]	8 (≈ 21.5 µM)	98	–
